In ChEMBL document CHEMBL5705901, “Exploiting selective BCL-2 family inhibitors to dissect cell survival dependencies and define improved strategies for cancer therapy” (Sci Transl Med, 2015):
Active and inactive are the calls of the source. No cut-off for these calls is given here.

Key:
NCI-H1650 = experiment: Antitumor activity against human NCI-H1650 cells xenografted in SCID-bg mouse assessed as maximum tumor growth inhibition at 25 mg/kg, po administered daily for 14 days relative to control; format: functional; conditions: NCI-H1650, 336 h, time 14 day, read-out: TGI
Procedure, shortened: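 NCI-H1650 NSCLC xenografts, ten mice per group. Arms: vehicle; docetaxel iv once at 7.5 mg/kg; oral agent daily for 14 days at 25 mg/kg; and the two combined. TGImax = 100(1 − Tv/Cv) from mean volumes. TGD = 100(T/C − 1) from median times to reach 1 cm3.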

OVCAR-5 = experiment: Synergistic antitumor activity against human OVCAR-5 cells xenografted in po dosed SCID mouse assessed as tumor growth delay in presence of docetaxel relative to control; format: functional
Procedure, shortened: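 Xenografts dosed with oral inhibitor plus intravenous docetaxel. TGImax = 100(1 − Tv/Cv), from mean treated and control tumor volumes; TGD = 100(T/C − 1), from median times to reach 1 cm3. Group size 5 mice (NCI-H747, A549-FP3, EBC-1, OVCAR-5), 8 (NCI-H358), 10 (NCI-H1650).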

[1] = Toxicity in po dosed SCID mouse assessed as body weight loss in presence of docetaxel relative to control; format: organism-based; conditions: in vivo
MOLT-4 = experiment: Induction of apoptosis in human MOLT-4 cells assessed as increase in annexin V positive cells upto 500 nM incubated for 24 hrs by Annexin V staining based analysis; format: functional, cell-based
Procedure, shortened: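 Molt-4 cells were preincubated for 1 h with or without Z-VAD-fmk (75 μM), then treated for 24 h with increasing concentrations. Phosphatidylserine exposure was measured by annexin V staining. Values are the mean of triplicate experiments ± SD.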

[2] = Toxicity in po dosed SCID-bg mouse assessed as body weight loss relative to control; format: organism-based; conditions: in vivo
MDA-MB-231 [3] = experiment: Synergistic antitumor activity against LC3 positive human MDA-MB-231 cells xenografted in SCID mouse assessed as tumor growth delay at 25 mg/kg, po coadministered with docetaxel once daily for 14 days relative to control; format: functional; conditions: time 14 day
Procedure, shortened: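 MDA-MB-231 LC3 metastatic breast cancer xenograft, 10 mice per group, with a vehicle control. Dosing: oral agent 25 mg/kg daily for 14 days; docetaxel 7.5 mg/kg iv once; combination gives both regimens. Mean tumor volumes tracked. TGImax = 100(1 − Tv/Cv) from mean treated vs control volumes. TGD = 100(T/C − 1) from median times to reach 1 cm3.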

SK-BR-3 = experiment: Induction of apoptosis in human SK-BR-3 cells assessed as accumulation of cells with sub-G0-G1 DNA content at 1 uM incubated for 48 hrs in presence of docetaxel by flow cytometric analysis; format: functional, cell-based
MDA-MB-231 [4] = experiment: Induction of apoptosis in LC3 positive human MDA-MB-231 cells assessed as accumulation of cells with sub-G0-G1 DNA content at 1 uM incubated for 48 hrs in presence of docetaxel by flow cytometric analysis; format: functional, cell-based
ZR-75-1 [5] = experiment: Induction of apoptosis in human ZR-75-1 cells assessed as increase in caspase cleavage incubated for 48 hrs in presence of docetaxel by immunoblot analysis; format: functional, cell-based
Hs-578T = experiment: Synergistic antiproliferative activity against human Hs-578T cells assessed as reduction in cell viability by measuring bliss sum score incubated for 72 hrs in presence of docetaxel by CellTiter-Glo cell vaibility assay; format: functional
MDA-MB-231 [6] = experiment: Synergistic antiproliferative activity against human MDA-MB-231 cells assessed as reduction in cell viability by measuring bliss sum score incubated for 72 hrs in presence of docetaxel by CellTiter-Glo cell vaibility assay; format: functional
NCI-H146 = experiment: Induction of apoptosis in Bcl-xl dependent human NCI-H146 cells assessed as accumulation of caspase-dependent sub G0-G1 DNA content upto 5000 nM incubated for 24 hrs by fluorescence-activated cell sorting analysis; format: functional, cell-based
Procedure, shortened: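 NCI-H146 cells were preincubated for 1 h with or without the caspase inhibitor Z-VAD-fmk (75 μM). They were then exposed to increasing concentrations for 24 h. Sub-G0-G1 DNA content was measured by fluorescence-activated cell sorting.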

T47D = experiment: Synergistic antiproliferative activity against human T47D cells assessed as reduction in cell viability by measuring bliss sum score incubated for 72 hrs in presence of docetaxel by CellTiter-Glo cell vaibility assay; format: functional
ZR-75-1 [7] = experiment: Synergistic antiproliferative activity against human ZR-75-1 cells assessed as reduction in cell viability by measuring bliss sum score incubated for 72 hrs in presence of docetaxel by CellTiter-Glo cell vaibility assay; format: functional
OVCAR-4 = experiment: Antagonistic antiproliferative activity against human OVCAR-4 cells assessed as reduction in cell viability by measuring bliss sum score incubated for 72 hrs in presence of docetaxel by CellTiter-Glo cell vaibility assay; format: functional
OVCAR-3 = experiment: Synergistic antiproliferative activity against human OVCAR-3 cells assessed as reduction in cell viability by measuring bliss sum score incubated for 72 hrs in presence of docetaxel by CellTiter-Glo cell vaibility assay; format: functional

Cc1c(-c2ccc(N3CCc4cccc(C(=O)Nc5nc6ccccc6s5)c4C3)nc2C(=O)O)cnn1CC12CC3CC(CC(C3)C1)C2
inhibition in vivo at 25 mg/kg (NCI-H1650): 48% | Activity (OVCAR-5): 85% | Activity [1]: < 9% | Activity (MOLT-4): Active | Activity [2]: < 9% | Activity (MDA-MB-231 [3]): 141%

CC1(C)CCC(c2ccc(Cl)cc2)=C(CN2CCN(c3ccc(C(=O)NS(=O)(=O)c4ccc(N[C@H](CCN5CCOCC5)CSc5ccccc5)c(S(=O)(=O)C(F)(F)F)c4)cc3)CC2)C1 [NAVITOCLAX]
Activity (SK-BR-3): Active | Activity (MDA-MB-231 [4]): Active | Activity (ZR-75-1 [5]): Active

CN(C)CC#Cc1ccc(OCCCc2sc(N3CCc4cccc(C(=O)Nc5nc6ccccc6s5)c4C3)nc2C(=O)O)c(F)c1 [A-1155463]
Activity_index (Hs-578T): 62 | Activity_index (MDA-MB-231 [6]): 277 | Activity (NCI-H146): Active | Activity_index (T47D): 250 | Activity_index (ZR-75-1 [7]): 103 | Activity_index (OVCAR-4): -129 | Activity_index (OVCAR-3): 683
